Laboratory results as given in publication PMC6587324 (ChemistryOpen, 2019).
Read-outs that look alike come from different tables or passages of the source.

Tests used:
human integrin αvβ3 = human integrin αvβ3 (Homo sapiens, UniProt P05106+P06756); format: binding; conditions: SD
In short: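 Immobilized isolated human αvβ3 integrin incubated with biotinylated vitronectin (1 μg mL−1) plus test compound over 10−5–10−12 M. Bound biotinylated vitronectin measured. IC50 taken as the concentration giving 50 % inhibition of vitronectin binding, calculated from the concentration-response data. Values are mean ± standard deviation of duplicate measurements.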

integrin α5β1 [1] = molecular target: T1, integrin α5β1 (Homo sapiens, UniProt P05556+P08648); conditions: read-out: α5β1 IC50; cited from earlier work
integrin α5β1 [2] = molecular target: T1, integrin α5β1; test: Integrin α5β1 binding assay

SMILES | IC50 (human integrin αvβ3) [nM] | further results
COc1ccc(C[C@H]2NC(=O)/C=C/C[C@@H]([C@H](C)[C@@H](OC(=O)CNC(=O)CCc3cn(CCOCCOCCOCCOCC(=O)NCc4ccc(CN5C(=O)[C@H]6CC(=O)N[C@H](C(=O)O)CC(=O)NCC(=O)N[C@@H](CCCNC(=N)N)C(=O)NC[C@H]5C(=O)N6)cc4)nn3)[C@@H](Cl)c3ccccc3)OC(=O)[C@H](CC(C)C)OC(=O)C(C)(C)CNC2=O)cc1Cl [compound 14, cyclo[DKP‐isoDGR]‐PEG4‐uncl‐Cry‐55gly] | 10.2 ± 0.4 | –
N=C(N)NCCC[C@@H]1NC(=O)C[C@H]2NC(=O)[C@H](CNC(=O)[C@H](CC(=O)O)NC(=O)CNC1=O)N(Cc1ccccc1)C2=O [compound 1, cyclo[DKP‐RGD]] | – | IC50 (integrin α5β1 [1]): 532 nM
COc1ccc(C[C@H]2NC(=O)/C=C/C[C@@H]([C@H](C)[C@@H](OC(=O)CNC(=O)OCc3ccc(NC(=O)[C@H](C)NC(=O)[C@@H](NC(=O)CCc4cn(CCOCCOCCOCCOCC(=O)NCc5ccc(CN6C(=O)[C@H]7CC(=O)N[C@@H](CCCNC(=N)N)C(=O)NCC(=O)N[C@@H](CC(=O)O)C(=O)NC[C@H]6C(=O)N7)cc5)nn4)C(C)C)cc3)[C@@H](Cl)c3ccccc3)OC(=O)[C@H](CC(C)C)OC(=O)C(C)(C)CNC2=O)cc1Cl [compound 10, cyclo[DKP‐RGD]‐PEG4‐Val−Ala‐PABC‐Cry‐55gly] | 7.2 ± 1.5 | –
COc1ccc(C[C@H]2NC(=O)/C=C/C[C@@H]([C@H](C)[C@@H](OC(=O)CNC(=O)OCc3ccc(NC(=O)[C@H](C)NC(=O)[C@@H](NC(=O)CCc4cn(CCOCCOCCOCCOCC(=O)NCc5ccc(CN6C(=O)[C@H]7CC(=O)N[C@H](C(=O)O)CC(=O)NCC(=O)N[C@@H](CCCNC(=N)N)C(=O)NC[C@H]6C(=O)N7)cc5)nn4)C(C)C)cc3)[C@@H](Cl)c3ccccc3)OC(=O)[C@H](CC(C)C)OC(=O)C(C)(C)CNC2=O)cc1Cl [compound 11, cyclo[DKP‐isoDGR]‐PEG4‐Val−Ala‐PABC‐Cry‐55gly] | 5.5 ± 2.8 | –
N=C(N)NCCC[C@@H]1NC(=O)CNC(=O)C[C@@H](C(=O)O)NC(=O)C[C@H]2NC(=O)[C@H](CNC1=O)N(Cc1ccccc1)C2=O [compound 3, cyclo[DKP‐isoDGR]] | – | IC50 (integrin α5β1 [2]): 1070 nM
COc1ccc(C[C@H]2NC(=O)/C=C/C[C@@H]([C@H](C)[C@@H](OC(=O)CNC(=O)CCc3cn(CCOCCOCCOCCOCC(=O)NCc4ccc(CN5C(=O)[C@H]6CC(=O)N[C@@H](CCCNC(=N)N)C(=O)NCC(=O)N[C@@H](CC(=O)O)C(=O)NC[C@H]5C(=O)N6)cc4)nn3)[C@@H](Cl)c3ccccc3)OC(=O)[C@H](CC(C)C)OC(=O)C(C)(C)CNC2=O)cc1Cl [compound 13, cyclo[DKP‐RGD]‐PEG4‐uncl‐Cry‐55gly] | 24.1 ± 1 | –
